Assay outcomes (PubChem)
Rows were chosen to be rich in hits. Some 2.6% of all compounds tested hit in one or more screens of this group.
SENP7 inh = blocks the human protease SENP7; recombinant SENP7, Z-RLRGG-aminoluciferin luminescence, 40 min; Q9BQF6; 330,000 tested, 1.5% active; AID 434973; inhibition, % at 5 µM;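 active = inhibition above about 50% at the single test dose, limit read from the data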;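 also: plate controls were DMSO with enzyme for no effect and no enzyme buffer wells for full effect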
SENP8 block-1 = SENP8 protease inhibition. Q96LD8. 330,000 tested, 1.2% active. inhibition, % at 10 µM. purified SENP8, Z-RLRGG-aminoluciferin cleavage, luminescence. AID 2540; in the data active = inhibition above about 50%
SENP8 block-2 = SENP8 (human) protease inhibition; recombinant SENP8, Nedd8 substrate fluorescence; Q96LD8; AID 602440; 360,000 tested, 0.64% active; inhibition, % at 20 µM; in the data active = inhibition mostly above about 40%, no sharp cut-off; inactive = mostly below about 27%
Platelet DG rel = platelet dense granule release activity; human platelet-rich plasma, SFLLRN dense granule ATP release, luminescence; inhibition, %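 (compounds screened at 7.5 µM in platelet-rich plasma)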; 300,000 tested, 0.22% active;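 active = mean replicate score, as percent of positive control, at or above 50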
SENP6 inh = SENP6 protease inhibition. Recombinant SENP6 catalytic domain, aminoluciferin luminescence. inhibition, % at 10 µM. Q9GZR1. 330,000 tested, 1.8% active;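 active = inhibition above about 50% at the single tested dose, limit read from the data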;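 also: plate controls were DMSO wells with enzyme for no effect and DMSO wells lacking enzyme for full effect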
Target sequence (Q9GZR1 628-1112 limits assumed): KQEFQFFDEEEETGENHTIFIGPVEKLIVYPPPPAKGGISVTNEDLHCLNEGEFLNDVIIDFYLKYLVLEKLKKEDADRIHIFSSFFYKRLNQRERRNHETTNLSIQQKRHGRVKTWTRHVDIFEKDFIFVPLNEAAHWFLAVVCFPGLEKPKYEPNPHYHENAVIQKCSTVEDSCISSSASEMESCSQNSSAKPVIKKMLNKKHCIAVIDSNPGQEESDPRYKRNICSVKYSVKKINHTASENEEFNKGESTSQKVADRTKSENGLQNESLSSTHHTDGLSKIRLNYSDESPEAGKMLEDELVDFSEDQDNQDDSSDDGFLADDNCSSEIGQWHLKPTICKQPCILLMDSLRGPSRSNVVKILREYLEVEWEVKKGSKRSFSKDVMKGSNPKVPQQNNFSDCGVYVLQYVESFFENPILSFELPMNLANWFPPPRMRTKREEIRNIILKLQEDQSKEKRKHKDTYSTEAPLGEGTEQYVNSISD
SENP1 inh = blocks the human SENP1 SUMO protease catalytic domain; recombinant SENP1 catalytic domain, CyPet-SUMO1-YPet FRET cleavage; Q9P0U3; 360,000 tested, 0.21% active; inhibition, % at 10 µM;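 active = inhibition at least 30% at 10 µM, raw YFP signal under a set limit, fluorescence ratio 0.5 to 1.5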;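 also: 0% = enzyme with DMSO and 100% = no enzyme wells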
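Controls: no-enzyme wells low, DMSO-plus-enzyme wells high control. Test system: human recombinant His6-tagged SENP1 catalytic domain enzyme. Reagent: SFCypet-SUMO1-SFYpet FRET protein substrate, 25 nM final. Doses: one dose per compound, 10 µM, 0.5% DMSO. Detection: FRET, CFP and YFP emission. Timing: 50 min reaction at room temperature.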
SENP8 conf = human SENP8 inhibition, confirmed; shares compounds with SENP7 inh; Recombinant SENP8, Z-RLRGG-aminoluciferin luminescence, 60 min; inhibition, % at 12.5 µM; 6,200 tested, 40% active;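 active = mean inhibition across replicates above about 50%, limit read from the data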
SENP6 conf = human SENP6 inhibition, confirmed | shares compounds with SENP7 inh | recombinant SENP6, Z-RLRGG-aminoluciferin luminescence | AID 488915 | inhibition, % at 12.5 µM | 6,200 tested, 58% active
SENP7 conf = human SENP7 inhibition, confirmed; 6,200 tested, 69% active; recombinant SENP7, Z-RLRGG-aminoluciferin luminescence, 40 min; shares compounds with SENP7 inh; inhibition, % at 12.5 µM
Casp3 select = selectivity test for SENP inhibitors: human caspase-3 inhibition; shares compounds with SENP7 inh; AID 488918; purified caspase-3, Z-DEVD-aminoluciferin luminescence, 60 min; 6,200 tested, 60% active; inhibition, % at 12.5 µM;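 active = mean inhibition above about 50%, limit read from the data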;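 also: plate controls were enzyme with DMSO for no effect and wells without caspase-3 for full effect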
SENP luc ctr = luminescence interference (SENP counter-screen); shares compounds with SENP7 inh; Pre-incubated SENP8/Z-RLRGG-aminoluciferin, luciferase luminescence interference; inhibition, % at 12.5 µM; 6,200 tested, 39% active; AID 488919;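 active = mean inhibition above about 50% when retested at one dose, limit read from the data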;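 also: plate controls were DMSO wells with completed reaction for no effect and substrate without enzyme for full effect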
Active calls of the source: *; . = no result shown.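 The calls were made as follows, unless noted: active = mean inhibition above about 50% in the one-dose retest (limit read from the data); inactive = the rest.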

SMILES	SENP7 inh	SENP8 block-1	SENP8 block-2	Platelet DG rel	SENP6 inh	SENP1 inh	SENP8 conf	SENP6 conf	SENP7 conf	Casp3 select	SENP luc ctr
Cc1noc(C)c1C(=O)Nc1nc2ccc(F)cc2s1	100*	99*	-71	.	0	-11	97*	100*	103*	99*	48
CN(C)c1cccc(C(=O)Nc2nc3ccccc3[nH]2)c1	65*	37	-193	11	33	-2	41	44	81*	73*	43
Nc1ccc(Oc2ccc([N+](=O)[O-])cc2[N+](=O)[O-])cc1	-18	-6	25	10	-20	4	.	.	.	.	.
O=C(/C=C/c1ccccc1)n1cnnc1SC/C=C/c1ccccc1	29	8	13	6	59*	3	39	48	68*	32	38
O=C(/C=C/c1ccco1)Nc1cccnc1Cl	54*	48	-2	5	58*	-8	58*	56*	86*	85*	63*
COc1c2occc2c(OC)c2c(=O)cc(C)oc12	-1	0	-6	-3	-20	2	.	.	.	.	.
N/C(=N\OC(=O)/C=C/c1ccccc1)c1ccccc1	-2	80*	9	12	90*	3	90*	89*	99*	90*	83*
COCCNC(=O)C1(C)CCN(C(=O)c2sccc2C)C1 (stereo not given)	.	.	-1	.	.	-1	.	.	.	.	.
Cc1ccc(C(=O)N2CCN(c3ncccn3)CC2)c(C)c1	-10	-5	-12	-2	-23	0	.	.	.	.	.
CN1CCN(c2cc(N3CCN(C(=O)c4ccco4)CC3)c3c4c(onc24)-c2ccccc2C3=O)CC1	21	38	65*	9	55*	49*	4	18	12	16	12
COc1ccc(C(=O)NNC(=O)C(=O)Nc2ccc(C)cc2)cc1	-8	-10	16	1	-20	1	.	.	.	.	.
COc1cccc(-n2cnnc2SCC(=O)NC2CC2)c1	-4	-14	6	.	-24	2	.	.	.	.	.
O=C(OCc1ccc(Cl)c(Cl)c1)c1cccnc1Cl	3	7	12	-2	37	-1	.	.	.	.	.
CCOc1ccc(C(=O)Nc2ccc3c(c2)OCCO3)cc1	86*	71*	8	28	84*	3	-7	77*	95*	87*	69*
COc1ccccc1C(=O)Nc1ccc2c(c1)OCCO2	43	16	13	12	53*	-2	32	30	71*	69*	52*
O=C1c2ccccc2S(=O)(=O)c2cc(N3CCOCC3)ccc21	69*	46	-141	1	62*	-27	26	20	25	34	18
COc1ccc2c(c1)CCc1c(C(=O)NCC(C)C)noc1-2	51*	29	14	-4	71*	1	25	44	81*	57*	18
COc1cc(/C=C2/SC(=O)NC2=O)ccc1OC(=O)c1ccco1	85*	82*	-15	-8	88*	5	58*	74*	24	61*	22
Nc1c(C(=O)Nc2ccc3c(c2)OCCO3)nnn1Cc1cccc(Br)c1	58*	46	5	-3	68*	1	34	16	85*	31	66*
Cc1ccc(SCCC(=O)Nc2ccccc2Br)cc1	38	39	5	1	58*	3	49	44	78*	48	51*
